# Compound activity as filed in PubChem BioAssay.
# CHOP UPR activ: activators of apoptotic arm of unfolded protein response (CHOP); AID 449763; CHO-CHOP luciferase reporter, UPR activation, luminescence; percent of tunicamycin response over DMSO baseline; activation, % at 10 µM; 330,000 compounds, 0.34% hits;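 active = at 10 µM dose, activation of 40% or more, normalized to positive control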;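 also: 100% = tunicamycin at 10 µg/mL and 0% = DMSO alone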
#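 System: CHO-CHOP luciferase reporter cell line; amount: 500 cells/well; buffer or medium: F12 medium containing 10% fetal bovine serum; incubation: 6 h compound exposure at 37 °C after overnight seeding; measured by: luciferase luminescence after 10 min with Steady-Glo reagent; evaluation: % reporter activation, DMSO baseline versus tunicamycin full activation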
# ANO1 activ: activates or potentiates the mouse TMEM16A chloride channel; Q8BHY3; 340,000 compounds, 0.3% hits; B-score at 10 µM; HEK293 TMEM16A/YFP-H148Q/I152L, iodide quench fluorescence; stronger effect = lower value;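 active = fluorescence-ratio B-score plate-corrected deviation score at least 3 library SD below zero, with starting fluorescence score within 5 deviations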;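 also: channel opened by trigger with iodide after compound preincubation; score built on the fluorescence ratio of max minus min over baseline; more negative score means more quench and so TMEM16A activation or potentiation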
# Target sequence (Q8BHY3 whole entry, looked up): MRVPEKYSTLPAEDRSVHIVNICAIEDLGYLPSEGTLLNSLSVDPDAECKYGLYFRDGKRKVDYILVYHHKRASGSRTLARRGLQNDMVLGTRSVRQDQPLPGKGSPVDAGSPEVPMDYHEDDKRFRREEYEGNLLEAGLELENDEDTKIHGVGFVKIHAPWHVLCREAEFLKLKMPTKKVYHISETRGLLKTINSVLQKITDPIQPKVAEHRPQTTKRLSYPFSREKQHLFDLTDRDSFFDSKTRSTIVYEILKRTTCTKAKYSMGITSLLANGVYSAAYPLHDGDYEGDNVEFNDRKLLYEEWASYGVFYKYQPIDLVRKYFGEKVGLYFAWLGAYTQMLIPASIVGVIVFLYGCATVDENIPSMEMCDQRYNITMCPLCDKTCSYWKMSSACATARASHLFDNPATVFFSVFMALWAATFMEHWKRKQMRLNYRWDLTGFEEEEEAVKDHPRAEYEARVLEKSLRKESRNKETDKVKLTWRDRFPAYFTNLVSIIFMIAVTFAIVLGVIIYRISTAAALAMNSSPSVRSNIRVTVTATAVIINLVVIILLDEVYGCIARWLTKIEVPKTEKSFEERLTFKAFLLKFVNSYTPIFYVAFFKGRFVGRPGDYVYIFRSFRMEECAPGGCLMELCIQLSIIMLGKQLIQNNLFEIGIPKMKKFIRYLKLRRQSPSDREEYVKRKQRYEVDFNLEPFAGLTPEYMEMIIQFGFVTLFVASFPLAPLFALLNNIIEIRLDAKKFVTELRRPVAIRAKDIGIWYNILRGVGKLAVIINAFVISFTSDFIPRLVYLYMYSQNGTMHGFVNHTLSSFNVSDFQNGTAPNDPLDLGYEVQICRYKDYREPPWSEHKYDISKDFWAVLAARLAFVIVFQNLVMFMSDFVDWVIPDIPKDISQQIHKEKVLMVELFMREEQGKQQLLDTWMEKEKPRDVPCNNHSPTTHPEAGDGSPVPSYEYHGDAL
# CHOP inhibitor: CHOP inhibition in unfolded protein response. CHO-K1 CHOP-promoter luciferase, tunicamycin-induced, 15-18 h. inhibition, % at 10 µM. 220,000 compounds, 3.8% hits. AID 2732;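 active = compounds that reduced the stress-induced luciferase reporter signal by more than about 70% of percent inhibition, limit read from the data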;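 also: 0% = tunicamycin plus vehicle and 100% = wells without tunicamycin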
# UPR XBP1 act: adaptive UPR (XBP1) activation | activation, % at 20 µM | CHO-XBP1 luciferase reporter, IRE1-XBP1 UPR activation, luminescence; percent of tunicamycin response, DMSO as zero | 330,000 compounds, 0.33% hits | AID 463104;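 active = versus positive control, 20 µM dose yields 30% or more activation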;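 also: 100% = tunicamycin at 10 µg/mL and 0% = DMSO only wells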
#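 Assay system: CHO-XBP1 luciferase reporter cells; Schedule: 6 h treatment, 37 °C; Detection: glow luminescence from Steady-Glo reagent; Benchmarks: high control tunicamycin 10 µg/mL final, low control DMSO vehicle only.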
# ANO1 block: inhibitors of mouse TMEM16A calcium-activated chloride channel. Q8BHY3. HEK293 TMEM16A/YFP iodide influx fluorescence, ionomycin. normalized B-score (activity score, 25-100; higher = stronger inhibition) at 10 µM. 310,000 compounds, 1.2% hits;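 active = ratio plate-corrected score three or more library SD toward inhibition, starting fluorescence score within five deviations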;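 also: score derived from kinetic fluorescence span divided by baseline fluorescence per well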
# Lipid droplet: modulators of hepatic lipid droplet formation; AML12 mouse hepatocytes, oleate lipid droplets, BODIPY imaging; inhibition, % at 6.5 µM; 240,000 compounds, 0.4% hits;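 active = lipid droplet intensity inhibited by at least 50%, with more than 500 cells counted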
#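 Material – AML12 mouse liver cells · Also added – oleate loading, 100 µM · Compound dosing – 6.5 µM single-point dosing · Times – overnight treatment with compound plus oleate · Measured by – fluorescence imaging, 20x objective, two fields per well · Read-out – percent inhibition of filter-corrected integrated lipid droplet intensity per well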
# Hep lipid conf: confirmation of inhibitors of hepatic lipid droplet formation. shares compounds with Lipid droplet. AML12 mouse hepatocytes, BODIPY lipid droplet imaging; droplets induced with 100 µM oleic acid. inhibition, % at 5.2 µM. 870 compounds, 65% hits;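 active = inhibition of lipid droplet metric at least 50%, with more than 300 cells in each of four replicates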;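 also: plate controls were DMSO with oleic acid for no effect and 5 µM Triacsin-C for full effect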
# AML12 tox img: toxic to AML12 mouse hepatocytes in counter-screen. shares compounds with Lipid droplet. DAPI nuclear morphology cytotoxicity imaging; stronger effect = higher value; cells fed 100 µM oleate overnight. z-score at 5 µM. 870 compounds, 3% hits. AID 463200; in the data active = z-score above about 6.3;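 also: compound exposure lasted overnight at 37 °C before fixation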
# AML12 tox ATP: confirmation of cytotoxicity in AML12 mouse hepatocytes. shares compounds with Lipid droplet. AML12 mouse hepatocyte viability, ATP luminescence; cells loaded with 100 µM oleic acid. cytotoxicity, % at 50 µM. 530 tested, under 10 active;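 active = cytotoxicity above 50% in each of four replicates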;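 also: compound exposure lasted overnight at 37 °C before the ATP read; 0% = DMSO-treated cells and 100% = wells with no cells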
# Active calls of the source: *; i = inactive; . = no result given. Hits are enriched below; roughly 4.2% of the tested compounds scored in any of these assays.
SMILES,CHOP UPR activ,ANO1 activ,CHOP inhibitor,UPR XBP1 act,ANO1 block,Lipid droplet,Hep lipid conf,AML12 tox img,others
Cc1ccc(-c2c(C(=O)NC(C)C)oc(=O)c3ccccc23)cc1,-1,i,15,-3,i,53*,7,-0.0095,
Cc1cc(=O)oc2cc(OCC(=O)NC3CCN(Cc4ccccc4)CC3)c(Cl)cc12,-1,i,.,-8,i,63*,13,-1.2,
COc1ccc(C2(c3ccc(OC)cc3)NC(=O)N(CC(=O)Nc3ccc(OC)c(OC)c3)C2=O)cc1,1,i,.,-7,i,52*,74*,-1.3,AML12 tox ATP=18
C=CCN1C(=O)/C(=C\C=C2\N(C)c3ccccc3C2(C)C)SC1=S,2,i,45,-2,i,91*,107*,-0.34,AML12 tox ATP=10
COCCn1c(-c2ccc(OC)cc2)c(-c2ccc(OC)cc2)oc1=O,0,i,.,2,i,2,.,.,
O=C(O)CCC(=O)N1CCN(S(=O)(=O)c2ccc3ccccc3c2)CC1,1,i,.,4,i,1,.,.,
CCOC(=O)C1=C(C)NC(=S)NC1c1ccc(OCC(=O)N2CCCCCC2)c(OC)c1 (stereo not given),0,i,.,1,i,-3,.,.,
CCOC(=O)c1ccccc1NC(=O)COC(=O)C1CCCC1,2,i,.,-2,i,.,.,.,
Cc1ccccc1N(CC(=O)NCC1CCCO1)C(=O)CCC(=O)Nc1nccs1 (stereo not given),0,i,.,-5,i,-24,.,.,
CSCC[C@H](NC(=O)[C@@H]1CSC2c3ccccc3C(=O)N21)C(=O)N1CCC[C@H]1CO (stereo not given in full),0,i,.,-5,i,.,.,.,
CCOc1ccc(C(=O)NCCNC(=O)c2ccc(OCC)cc2)cc1,9,i,.,-1,i,86*,96*,-0.41,AML12 tox ATP=18
CCCCN1C(=O)/C(=C/C=C2\Oc3ccccc3N2CC)SC1=S,.,i,29,.,.,69*,113*,-0.5,AML12 tox ATP=14
COc1ccc(C)cc1S(=O)(=O)N(CC(=O)O)c1ccc(C)cc1,-2,i,-22,1,i,53*,12,-0.55,
COc1ccc(COCC(O)CN2CCN(S(=O)(=O)c3ccc(C(C)C)cc3)CC2)cc1 (stereo not given),0,i,.,-4,.,.,.,.,
Cc1ccc(C)c(NC(=O)c2ccc[n+](Cc3ccc([N+](=O)[O-])cc3)c2)c1,-2,i,-4,-4,i,.,.,.,
CCOC(=O)c1cc(NC(=O)N(C)C2CCCCC2)c(C)nc1C,0,i,.,2,i,54*,81*,-0.98,AML12 tox ATP=10
COc1ccccc1/C=N\Nc1ccccc1[N+](=O)[O-],8,i,27,4,i,165*,63*,0.72,
CC(C)CCNC(=O)Cc1csc(-c2ccccc2)n1,1,i,4,-3,i,-3,.,.,
Fc1ccc(C(CCNCc2ccccn2)c2ccc(Cl)cc2)cc1 (stereo not given),-1,i,.,-4,i,0,.,.,
Cc1ccc(NC(=O)CN(C)S(=O)(=O)c2cccs2)c(Br)c1,4,i,.,-1,i,63*,20,-0.33,
CCOc1cc(/C=N/NC(=O)CNc2cccc(C)c2)ccc1OC(=O)c1ccccc1,4,i,39,17,i,.,.,.,
